# Data published in PubChem BioAssay AID624079 (The Scripps Research Institute Molecular Screening Center, 2012).
# “And” between values parts separate entries of the source, which are not always exact repeats. Equal entries are not always repeated.
# Target: metallo-beta-lactamase VIM-2 (Pseudomonas aeruginosa)
# Experiment: VIM-2 metallo-beta-lactamase inhibitors, late-stage follow-up, biochemical, absorbance, probe candidates and analogs (AID 624079)
# Conditions: purified VIM-2, nitrocefin hydrolysis, epi-absorbance
# How it was run: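 system = purified VIM-2 enzyme | doses = dilution series with 60 µM top concentration | times = 15 min preincubation, 25 min nitrocefin hydrolysis, 25 °C, EDTA stop | measured by = hydrolysis product quenching plate fluorescence, 480 nm excitation, 530 nm emission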
row,Compound,IC50
1,CN1CCN(NC(=O)CN2C(=O)/C(=C/c3c(Cl)cccc3Cl)SC2=S)CC1,3.98 µM and 4.55 µM
2,CN1CCN(NC(=O)CN2C(=O)/C(=C/c3c(Cl)ccc(Cl)c3Cl)SC2=S)CC1,0.548 µM
